Data on ten compounds can be found in ChEMBL document CHEMBL1131320, “Role of the C(6)-hydroxy group in bicyclomycin: synthesis, structure, and chemical, biochemical, and biological properties” (1998).

Experiment [1] deals with Escherichia coli. The experiment is described as follows: The compound was tested for minimum inhibitory concentration (MIC) against Escherichia coli W3350 cells. The class given is functional. In short, it runs like this: (§1)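 Filter-disk assay; MIC taken as the average minimum inhibitory concentration from duplicate tests.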
Experiment [2] deals with Escherichia coli. Nature of the experiment: The compound was tested for the % inhibition of transcription termination (TT) activity in Escherichia coli-rho at 100 uM. The class given is functional. In short, it runs like this: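 Rho-dependent transcription termination (Platt method), at pH 7.9 with [α-³²P]UTP label and purified E. coli rho. Percent termination is read at 100 µM.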

The test system of experiment [3] is Escherichia coli. The experiment is described as follows: The compound was tested for the concentration to inhibit 50% of transcription termination activity in Escherichia coli-rho and is expressed in I50. The class given is functional. Summed up:
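Rho-dependent transcription termination following Platt and co-workers, at pH 7.9 with [α-³²P]UTP and rho purified from E. coli AR120/p39-AS. I50 is the average 50% inhibition concentration from duplicate tests.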

Experiment [4] concerns the target Transcription termination factor rho (Escherichia coli) (UniProt P0AG30). Nature of the experiment: The compound was tested for the concentration to inhibit 50% of ATPase activity.
For experiment [5] the target is unchanged. The experiment is described as follows: The compound was tested for the % inhibition of rho poly(C)-stimulated ATPase activity at 400 uM.
The subject of experiment [6] is Escherichia coli. The experiment is described as follows: The compound was tested for minimum inhibitory concentration (MIC) against Escherichia coli W3350 cells. It is filed as functional. In short, it runs like this: as §1
Experiment [7] relates to Escherichia coli. The experiment is described as follows: The compound was tested for the % inhibition of rho poly(C)-stimulated ATPase activity at 400 uM. It is filed as functional. In short, it runs like this:
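Poly(C)-dependent ATPase of purified E. coli rho (AR120/p39-AS overexpression, Lowry-quantified), run at pH 7.9 with [γ-³²P]ATP. Percent inhibition is read at 400 µM alongside a concurrently run parent-antibiotic reference.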

In brackets after ≈: the same amount, converted by molar mass.

Chain of Transcription termination factor rho (Escherichia coli) (P0AG30 whole entry, looked up): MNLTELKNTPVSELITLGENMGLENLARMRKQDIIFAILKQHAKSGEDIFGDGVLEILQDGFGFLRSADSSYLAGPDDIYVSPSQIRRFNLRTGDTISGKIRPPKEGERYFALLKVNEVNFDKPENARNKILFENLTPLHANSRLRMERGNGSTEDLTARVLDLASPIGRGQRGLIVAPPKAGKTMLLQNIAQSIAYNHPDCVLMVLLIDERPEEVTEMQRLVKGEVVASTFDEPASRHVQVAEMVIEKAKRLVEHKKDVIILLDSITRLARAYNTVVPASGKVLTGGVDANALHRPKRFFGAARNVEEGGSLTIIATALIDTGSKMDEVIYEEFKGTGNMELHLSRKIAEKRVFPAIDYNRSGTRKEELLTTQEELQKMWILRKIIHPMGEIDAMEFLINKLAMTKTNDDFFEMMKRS

With `C=C1CCOC2([C@@H](O)[C@@](C)(O)CO)NC(=O)[C@@]1(N(C)O)NC2=O`, the MIC in the experiment on Escherichia coli [1] (read-out: MIC) is over 32 µg/mL. In the experiment on Escherichia coli [2], this compound showed an inhibition at 100 µM of 0%. The I50 in the experiment with Escherichia coli [3] was over 100 µM; in experiment [4], over 400. Also, the inhibition in experiment [5] was found to be 16%.
The compound `C=C1CCOC2([C@@H](O)[C@@](C)(O)CO)NC(=O)[C@@]1(O)NC2=O` had an MIC with Escherichia coli [1] of 250 µg/mL (≈ 827 µM). In the experiment with Escherichia coli [2], this compound returned an inhibition at 100 µM of 100%. This compound also came in with an I50 in the experiment with Escherichia coli [3] of 5 µM.
In the case of `C=C1CCOC2([C@@H](O)[C@@](C)(O)CO)NC(=O)[C@@]1(NC(C)=O)NC2=O`, the MIC with Escherichia coli [1] (read-out: MIC) is over 32 µg/mL. Further, testing at 100 µM with Escherichia coli [2] gave an inhibition of 1%. Also, the I50 in the experiment with Escherichia coli [3] is over 100 µM; in experiment [4], over 400. In addition, in experiment [5], the inhibition amounted to 15%.
Take `C=C1CCOC2([C@@H](O)[C@@](C)(O)CO)NC(=O)[C@@]1(N(C)OC)NC2=O`: the MIC with Escherichia coli [1] (read-out: MIC) was over 32 µg/mL. 100 µM produced 0% inhibition with Escherichia coli [2]. In addition, the I50 is over 100 µM in the experiment on Escherichia coli [3] and over 400 in experiment [4]. This compound returned an inhibition in experiment [5] of 7%.
The compound `C=C1CCOC2([C@@H](O)[C@@](C)(O)CO)NC(=O)[C@@]1(N)NC2=O` showed an MIC with Escherichia coli [6] of over 32 µg/mL. In the experiment with Escherichia coli [7], the inhibition at 400 µM came out at 17%. The same compound registered an inhibition at 100 µM in the experiment on Escherichia coli [2] of 5%. The figures for the I50 (in the experiment on Escherichia coli [3]; in experiment [4]) were over 100 µM and over 400, respectively.
Turning to `C=C1CCOC2([C@@H](O)[C@@](C)(O)CO)NC(=O)[C@@]1(NO)NC2=O`, the minimum inhibitory concentration (MIC) in the experiment on Escherichia coli [1] (read-out: MIC) was over 32 µg/mL. For the same compound, the inhibition at 100 µM with Escherichia coli [2] was determined as 22%. The I50 is over 100 µM with Escherichia coli [3] and over 400 in experiment [4]. This compound also registered an inhibition in experiment [5] of 45%.
For `C=C1CCOC2([C@@H](O)[C@@](C)(O)CO)NC(=O)[C@@]1(NC)NC2=O`, the MIC in the experiment with Escherichia coli [1] (read-out: MIC) was over 32 µg/mL. In the experiment on Escherichia coli [2], 100 µM produced 2% inhibition. Also, the results for the I50 (in the experiment with Escherichia coli [3]; in experiment [4]) were over 100 µM and over 400, respectively. The compound further returned an inhibition in experiment [5] of 3%.
Consider `C=C1CCOC2([C@@H](O)[C@@](C)(O)CO)NC(=O)[C@@]1(S)NC2=O`, for which, in the experiment with Escherichia coli [1] (read-out: MIC), the MIC is over 32 µg/mL. The compound further yielded an inhibition at 100 µM in the experiment on Escherichia coli [2] of 8%. Also, the figures for the I50 (with Escherichia coli [3]; in experiment [4]) were over 100 µM and over 400, respectively. This compound also showed an inhibition in experiment [5] of 28%.
With `C=C1CCOC2([C@@H](O)[C@@](C)(O)CO)NC(=O)[C@@]1(N(C)C)NC2=O`, the minimum inhibitory concentration (MIC) against Escherichia coli [6] was over 32 µg/mL. Further, the inhibition at 100 µM with Escherichia coli [2] turned out to be 1%. For the same compound, the values for the I50 (in the experiment with Escherichia coli [3]; in experiment [4]) were over 100 µM and over 400, respectively. The compound also gave an inhibition in experiment [5] of 1%.
For `C=C1CCOC2([C@@H](O)[C@@](C)(O)CO)NC(=O)[C@@]1(NOC)NC2=O`, the MIC in the experiment on Escherichia coli [1] (read-out: MIC) was over 32 µg/mL. In addition, the inhibition at 100 µM in the experiment on Escherichia coli [2] is 0%. Moreover, the I50 was over 100 µM in the experiment with Escherichia coli [3] and over 400 in experiment [4]. The inhibition in experiment [5] is 13%.

The term MIC denotes the lowest concentration that inhibits growth of the organism. As usually defined, the inhibition is the relative decrease from the control value, in per cent. Read a high inhibition as strong suppression.
